Assay results reported in ChEMBL document CHEMBL3392957, “The discovery of 1,2,3,9b-tetrahydro-5H-imidazo[2,1-a]isoindol-5-ones as a new class of respiratory syncytial virus (RSV) fusion inhibitors. Part 1” (Bioorg Med Chem Lett, 2015).

What was measured:
[1] = test system: Respiratory syncytial virus; test: Selectivity ratio of EC50 for Respiratory syncytial virus A Long harboring F protein D489Y mutant infected in human Hep2 cells to EC50 for wild-type Respiratory syncytial virus A Long infected in human Hep2 cells
[2] = Cytotoxicity against human Hep2 cells after 5 days by MTT assay; type: cell-based, HEp-2
How it was run: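 Uninfected HEp2 cells (1.0 × 10⁴/well) with serially diluted compound, 5 days at 37 °C in 5% CO₂; viability by MTT (1 mg/ml, 2 h), isopropanol, absorbance 540 nm; CC₅₀ by non-linear regression.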

[3] = test system: Respiratory syncytial virus; test: Antiviral activity against Respiratory syncytial virus A2 infected in human Hep2 cells assessed as inhibition of virus-induced cytopathicity after 5 days by MTT assay; type: functional, organism-based; details: A2, HEp-2, 120 h
How it was run: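 HEp2 cells (1.0 × 10⁴/well) infected at low moi (e.g. RSV A2 at moi 0.01) and added to serially diluted compound; 5 days at 37 °C, 5% CO₂. CPE read by MTT (1 mg/ml, 2 h, 37 °C), isopropanol, absorbance 540 nm; EC₅₀ by non-linear regression. SD given where n > 2.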

O=c1n(Cc2nc3ccccc3n2CCCCO)c2cnccc2n1C1CC1
Ratio EC50 [1]: 380

Cc1nnnn1/N=C/c1ccc(O)c(C(c2ccc(O)cc2)c2cc(/C=N/n3nnnc3C)ccc2O)c1
Ratio EC50 [1]: >1400

O=C(c1ccccc1)N1CCN2C(=O)c3ccccc3C12c1ccc(Cl)cc1 (racemic)
CC50 at 120 h [2]: > 20 µM
EC50 [3]: 450 nM

O=C(c1ccc(F)cc1)N1CCN2C(=O)c3ccccc3C12c1ccccc1 (racemic)
CC50 at 120 h [2]: > 20 µM
EC50 [3]: 1100 nM

Cc1ccc(C(=O)N2CCN3C(=O)c4ccccc4C23c2ccc(Cl)cc2)cc1 (racemic)
CC50 at 120 h [2]: 17 µM
EC50 [3]: 5800 nM

O=C1c2ccccc2C2(c3ccc(Cl)cc3)NCCN12 (racemic)
CC50 at 120 h [2]: > 70 µM
EC50 [3]: > 20000 nM

O=C(c1ccc(C(F)(F)F)cc1)N1CCN2C(=O)c3ccccc3C12c1ccc(Cl)cc1 (racemic)
CC50 at 120 h [2]: 17 µM
EC50 [3]: > 20000 nM

O=C(c1ccc(OC(F)(F)F)cc1)N1CCN2C(=O)c3ccccc3C12c1ccc(Cl)cc1 (racemic)
CC50 at 120 h [2]: 5.7 µM
EC50 [3]: > 20000 nM

COc1ccc(C(=O)N2CCN3C(=O)c4ccccc4C23c2ccc(Cl)cc2)cc1 (racemic)
CC50 at 120 h [2]: 16 µM
EC50 [3]: > 20000 nM

O=C(c1ccc(F)cc1)N1CCN2C(=O)c3ccccc3C12 (racemic)
CC50 at 120 h [2]: > 20 µM
EC50 [3]: > 20000 nM

O=C(c1ccc(F)cc1)N1CCN2C(=O)c3ccccc3C12c1ccc(F)cc1 (racemic)
CC50 at 120 h [2]: > 20 µM
EC50 [3]: 710 nM

O=C(c1ccc(F)cc1)N1CCN2C(=O)c3ccccc3C12c1ccc(C(F)(F)F)cc1 (racemic)
CC50 at 120 h [2]: > 20 µM
EC50 [3]: 510 nM

Cc1ccc(C23c4ccccc4C(=O)N2CCN3C(=O)c2ccc(F)cc2)cc1 (racemic)
CC50 at 120 h [2]: > 20 µM
EC50 [3]: 180 nM

CCc1ccc(C23c4ccccc4C(=O)N2CCN3C(=O)c2ccc(F)cc2)cc1 (racemic)
CC50 at 120 h [2]: > 18 µM
EC50 [3]: 210 nM

CCCc1ccc(C23c4ccccc4C(=O)N2CCN3C(=O)c2ccc(F)cc2)cc1 (racemic)
CC50 at 120 h [2]: 18 µM
EC50 [3]: 270 nM

CC(C)c1ccc(C23c4ccccc4C(=O)N2CCN3C(=O)c2ccc(F)cc2)cc1 (racemic)
CC50 at 120 h [2]: > 20 µM
EC50 [3]: 1200 nM

O=C(c1ccc(F)cc1)N1CCN2C(=O)c3ccccc3C12c1ccccn1 (racemic)
CC50 at 120 h [2]: > 20 µM
EC50 [3]: > 20000 nM

O=C(c1ccc(F)cc1)N1CCN2C(=O)c3ccccc3C12c1cccnc1 (racemic)
CC50 at 120 h [2]: > 20 µM
EC50 [3]: 10000 nM

COc1ccc(C23c4ccccc4C(=O)N2CCN3C(=O)c2ccc(F)cc2)cc1 (racemic)
CC50 at 120 h [2]: > 20 µM
EC50 [3]: 530 nM

O=C(c1ccc(F)cc1)N1CCN2C(=O)c3ccccc3C12c1ccc(O)cc1 (racemic)
CC50 at 120 h [2]: > 20 µM
EC50 [3]: 11000 nM

CCOc1ccc(C23c4ccccc4C(=O)N2CCN3C(=O)c2ccc(F)cc2)cc1 (racemic)
CC50 at 120 h [2]: > 20 µM
EC50 [3]: 200 nM

CCCOc1ccc(C23c4ccccc4C(=O)N2CCN3C(=O)c2ccc(F)cc2)cc1 (racemic)
CC50 at 120 h [2]: > 20 µM
EC50 [3]: 630 nM

CC(C)Oc1ccc(C23c4ccccc4C(=O)N2CCN3C(=O)c2ccc(F)cc2)cc1 (racemic)
CC50 at 120 h [2]: > 20 µM
EC50 [3]: 1100 nM

O=C(c1ccc(F)cc1)N1CCN2C(=O)c3ccccc3C12c1ccc(OCC2CC2)cc1 (racemic)
CC50 at 120 h [2]: > 20 µM
EC50 [3]: 79 nM

N#CCOc1ccc(C23c4ccccc4C(=O)N2CCN3C(=O)c2ccc(F)cc2)cc1 (racemic)
CC50 at 120 h [2]: > 17 µM
EC50 [3]: 240 nM

COCCOc1ccc(C23c4ccccc4C(=O)N2CCN3C(=O)c2ccc(F)cc2)cc1 (racemic)
CC50 at 120 h [2]: > 16 µM
EC50 [3]: 250 nM

COC(=O)COc1ccc(C23c4ccccc4C(=O)N2CCN3C(=O)c2ccc(F)cc2)cc1 (racemic)
CC50 at 120 h [2]: > 16 µM
EC50 [3]: 3300 nM

NC(=O)COc1ccc(C23c4ccccc4C(=O)N2CCN3C(=O)c2ccc(F)cc2)cc1 (racemic)
CC50 at 120 h [2]: 11 µM
EC50 [3]: 1000 nM

CC(=O)COc1ccc(C23c4ccccc4C(=O)N2CCN3C(=O)c2ccc(F)cc2)cc1 (racemic)
CC50 at 120 h [2]: > 16 µM
EC50 [3]: 860 nM

O=C(c1ccc(F)cc1)N1CCN2C(=O)c3ccccc3C12c1cccc(Cl)c1 (racemic)
CC50 at 120 h [2]: > 18 µM
EC50 [3]: 190 nM

N#CCOc1cccc(C23c4ccccc4C(=O)N2CCN3C(=O)c2ccc(F)cc2)c1 (racemic)
CC50 at 120 h [2]: > 17 µM
EC50 [3]: 3400 nM

COCCOc1cccc(C23c4ccccc4C(=O)N2CCN3C(=O)c2ccc(F)cc2)c1 (racemic)
CC50 at 120 h [2]: > 16 µM
EC50 [3]: > 16000 nM

O=C1c2ccccc2C2(c3ccc(Cl)cc3)N1CCN2c1ccccc1 (racemic)
CC50 at 120 h [2]: > 20 µM
EC50 [3]: > 20000 nM

O=C1c2ccccc2C2(c3ccc(Cl)cc3)N(Cc3ccc(F)cc3)CCN12 (racemic)
CC50 at 120 h [2]: 16 µM
EC50 [3]: > 20000 nM

O=C(Cc1ccc(F)cc1)N1CCN2C(=O)c3ccccc3C12c1ccc(Cl)cc1 (racemic)
CC50 at 120 h [2]: > 20 µM
EC50 [3]: 970 nM

O=C(c1ccc(Cl)cc1)N1CCN2C(=O)c3ccccc3C12c1ccc(Cl)cc1 (racemic)
CC50 at 120 h [2]: 17 µM
EC50 [3]: 3700 nM

O=C(Nc1ccccc1)N1CCN2C(=O)c3ccccc3C12c1ccc(Cl)cc1 (racemic)
CC50 at 120 h [2]: > 20 µM
EC50 [3]: 7100 nM

COc1ccc(NC(=O)N2CCN3C(=O)c4ccccc4C23c2ccc(Cl)cc2)cc1 (racemic)
CC50 at 120 h [2]: > 20 µM
EC50 [3]: 1600 nM

O=C(NCc1ccccc1)N1CCN2C(=O)c3ccccc3C12c1ccc(Cl)cc1 (racemic)
CC50 at 120 h [2]: > 20 µM
EC50 [3]: 730 nM

O=C(NCc1ccc(F)cc1)N1CCN2C(=O)c3ccccc3C12c1ccc(Cl)cc1 (racemic)
CC50 at 120 h [2]: 10 µM
EC50 [3]: 600 nM

O=C(c1cccc(Cl)n1)N1CCN2C(=O)c3ccccc3C12c1ccc(Cl)cc1 (racemic)
CC50 at 120 h [2]: > 17 µM
EC50 [3]: 470 nM

O=C(c1ccco1)N1CCN2C(=O)c3ccccc3C12c1ccc(Cl)cc1 (racemic)
CC50 at 120 h [2]: 12 µM
EC50 [3]: 260 nM

CC(=O)N1CCN2C(=O)c3ccccc3C12c1ccc(Cl)cc1 (racemic)
CC50 at 120 h [2]: > 20 µM
EC50 [3]: 1200 nM

CCC(=O)N1CCN2C(=O)c3ccccc3C12c1ccc(Cl)cc1 (racemic)
CC50 at 120 h [2]: > 20 µM
EC50 [3]: 1000 nM

CC(C)CC(=O)N1CCN2C(=O)c3ccccc3C12c1ccc(Cl)cc1 (racemic)
CC50 at 120 h [2]: > 20 µM
EC50 [3]: 740 nM

O=C1c2ccccc2C2(c3ccc(Cl)cc3)N1CCN2C(=O)C1CC1 (racemic)
CC50 at 120 h [2]: > 21 µM
EC50 [3]: 4900 nM

COCC(=O)N1CCN2C(=O)c3ccccc3C12c1ccc(Cl)cc1 (racemic)
CC50 at 120 h [2]: > 21 µM
EC50 [3]: 2700 nM

N#CCC(=O)N1CCN2C(=O)c3ccccc3C12c1ccc(Cl)cc1 (racemic)
CC50 at 120 h [2]: > 21 µM
EC50 [3]: 4500 nM

O=C(CC1CCCCC1)N1CCN2C(=O)c3ccccc3C12c1ccc(Cl)cc1 (racemic)
CC50 at 120 h [2]: 14 µM
EC50 [3]: 4500 nM

O=C(c1ccc(F)cc1)N1CCN2C(=O)c3ncccc3C12c1ccc(Cl)cc1 (racemic)
CC50 at 120 h [2]: > 20 µM
EC50 [3]: 880 nM

O=C(c1ccc(F)cc1)N1CCN2C(=O)c3cccnc3C12c1ccc(Cl)cc1 (racemic)
CC50 at 120 h [2]: > 20 µM
EC50 [3]: 1200 nM

O=C(c1ccc(F)cc1)N1CCN2C(=O)c3nccnc3C12c1ccc(Cl)cc1 (racemic)
CC50 at 120 h [2]: > 18 µM
EC50 [3]: > 18000 nM

O=C(c1ccc(F)cc1)N1CCN2C(=O)c3cnccc3C12c1ccc(Cl)cc1 (racemic)
CC50 at 120 h [2]: > 18 µM
EC50 [3]: 2700 nM
